Assay: Toxicity liver stage against HepG2, at 10uM
Assay type: cell-based
Parameters: test concentration 10 uM, cell line HepG2-A16-CD81EGFP
Settings: human, HepG2-A16-CD81EGFP cells; read-out: INHIBITION
Summary of the method: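 Uninfected HepG2-A16-CD81EGFP cells, 3 × 10^3 per well, 1536-well, plated on prespotted compound at 10 μM final, parasite-free screening media added to match infected plates; puromycin 10 μM positive, DMSO 0.5% negative; run in parallel with 48 h PbLuc assay at 37 °C, 5% CO2; viability by CellTiter-Glo luminescence, normalized to controls.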

Row | Compound | cytotoxicity at 10 µM [%]
1 | COc1ccc(CC(C)Nc2cccc(SC)c2)cc1 (configuration not stated) | 11.6
2 | O=c1c(S(=O)(=O)N2CCCC2)cccn1Cc1ccccc1Cl | 2.96
3 | Cc1cc(=O)n(CCNS(=O)(=O)c2ccc(F)c(Cl)c2)cn1 | 1.18
4 | COc1ncccc1CN1CCc2[nH]nc(C(=O)N(C)C)c2C1 | 1.55
5 | Cc1nc2[nH]cnc(NCCN3CCCC3)c-2n1 | -12
6 | CCn1cc(C(=O)n2nc(C)cc2C)c(S(=O)(=O)N2CCCCC2)n1 | -3.81
7 | CCCC(C)(O)c1cc(C(N)=O)no1 (configuration not stated) | -5.4
8 | Cc1cc(NC(=O)CN2C(=O)CC(C)(C)c3ccccc32)no1 | -3.29
9 | Cc1ccc(-c2cc(N)c(=O)n(C(C)C(=O)NC(C)C)n2)o1 (configuration not stated) | -6.69
10 | CN1CCN(CC2(O)CCCN(S(=O)(=O)c3cn[nH]c3)CC2)CC1 (configuration not stated) | 2.25
11 | CN(C)S(=O)(=O)N1CCC(c2ccnc(Nc3ccccn3)n2)C1 (configuration not stated) | 3.25
12 | O=C(c1n[nH]c(=O)c2ccccc12)N1CCC(O)(CN2CCOCC2)C1 (configuration not stated) | -1.39
13 | Cc1ccc2c(c1C)OCC2NCc1cccc(C#N)c1 (configuration not stated) | 9.91
14 | CNc1ncc(C(=O)N2CCCC(Cc3ccccc3OC)C2)s1 (configuration not stated) | -0.094
15 | Cc1cc(C)n(CC(C)CNC(=O)N(C)Cc2cc(C)on2)n1 (configuration not stated) | -10.2
16 | COC(=O)CN(C(=O)c1cccc(F)c1Cl)c1cccc(C)n1 | 9.5
17 | CCC1CN(CCCO)c2ccccc2O1 (configuration not stated) | -7.24
18 | COC1CCCN(C(=O)NCc2ccc(C(=O)N(C)C(C)C)cc2)C1 (configuration not stated) | -24.8
19 | COc1ncccc1CNC(=O)N1CCC(CN2CCOCC2)CC1 | -39.2
20 | CN(C(=O)c1ccncc1F)c1ccccc1S(C)(=O)=O | 2.23
21 | COc1c(NS(=O)(=O)c2ccc(F)c(C)c2)c(C)nn1C | -6.33
22 | COC(=O)CC(NC(=O)c1cc(OC)c2c(c1)OCCO2)c1cccs1 (configuration not stated) | 2.01
23 | CCS(=O)(=O)N1CCC(Nc2c(Cl)cccc2C#N)CC1 | -0.85

Row | Compound | cytotoxicity at 10 µM [%]
24 | Cc1cc(NCc2csc(C)n2)no1 | 9.48
25 | NCC1(c2cccc(C(F)(F)F)c2)CC1 | -11.2
26 | COc1ccccc1N(C)S(=O)(=O)c1cc(C(=O)O)cs1 | -5.82
27 | COc1ccccc1OCC(=O)NS(=O)(=O)c1ccc(Cl)cc1F | 2.28
28 | CCCn1nc2c(cc1=O)CN(C(C)C(=O)Nc1nccs1)CC2 (configuration not stated) | -1.99
29 | CC(C)C1CN(C(=O)c2cccs2)CCS1 (configuration not stated) | 1.24
30 | CCCC(=O)N(CC)C(c1cccnc1)c1ccc2c(c1)CCO2 (configuration not stated) | 0.217
31 | CC(CN1CCOCC1)NC(=O)c1cc(Cl)c2c(c1)OCO2 (configuration not stated) | -2.35
32 | CCN(Cc1cccc(-c2ccncc2)c1)S(C)(=O)=O | -14
33 | COCCOc1ccccc1C(=O)Nc1c(C)cnn1CC1CC1 | 1.13
34 | CCN(CCc1nccs1)C(=O)c1ncoc1C | 11.3
35 | Cc1nc(CNc2ccc(C(=O)NCc3ccco3)cc2C)no1 | 5.38
36 | COc1ccc2c(OCC(=O)NC(C)(C)C)ccnc2c1 | -2.04
37 | COCC(O)CN(C)C(=O)NCc1ccc(S(C)(=O)=O)cc1 (configuration not stated) | 1.72
38 | CCC(C)(C)NC(=O)Cn1nnc(CN(C)C(=O)c2ccccc2)n1 | 9.74
39 | CNC(=O)c1cc(C)ccc1NCc1cn2cc(C)ccc2n1 | 8.45
40 | Cc1nnc(CN(Cc2ccc(Cl)c(Cl)c2)C(C)C)o1 | 4.91
41 | O=C(NCCCN1CCN(c2ncccn2)CC1)NCC1CCCO1 (configuration not stated) | -43.1
42 | CC(C)c1nnc2n1CCN(C(=O)c1ccc3c(c1)NC(=O)CO3)C2 | 7.07
43 | CCN1CC(C(=O)NC(C)(C)CNC(=O)OC(C)(C)C)CC1=O (configuration not stated) | 7.79
44 | CCC(C)NC(=O)c1ccccc1-n1cnnn1 (configuration not stated) | 13
45 | CC(C)NC(=O)N1CCC2(CC1)Cc1ccccc1CNC2=O | 1.33
46 | Cc1nc([C@@H]2C[C@H]3CN(Cc4ccc5c(c4)OCO5)C[C@H]3O2)no1 | -115

Row | Compound | cytotoxicity at 10 µM [%]
47 | CO[C@@H]1CC[C@H]2[C@H]1OCCN2C(=O)COc1ccc(F)cc1 | 4.42
48 | CCNC(=O)[C@@H]1C[C@@H](NC(=O)CSC)CN1Cc1ccncc1 | -1.87
49 | C[C@@H]1CN(C(=O)c2cn(CCN3CCCCC3)nn2)C[C@H](C)O1 | 4.89
50 | COc1ccc(C(=O)NC2CC2)c(OC2CCN(C3CCC3)CC2)c1 | 0.542
51 | CCCn1ccnc1-c1nccn1CCC(N)=O | -10.3
52 | NC(=O)NCC(=O)N1CCCC(OCc2cccnc2)C1 (configuration not stated) | -1.53
53 | CCn1ccnc1C1CCN(C(=O)Nc2ccc(OC)cc2)CC1 | -1.77
54 | CC(C)Oc1ccc2c(NC(=O)CNC(N)=O)nn(CC(F)(F)F)c2c1 | -5.89
55 | CCN(Cc1cnc(-c2ccccn2)nc1)C1CCS(=O)(=O)C1 (configuration not stated) | -5.24
56 | COC[C@]1(O)CCN(C2CCN(c3ccc(Cl)cc3)CC2)CC1(C)C | -0.75
57 | CNc1nccc(-c2cn(C)nc2C)n1 | -6.59
58 | Cc1ccc(CN2CCN(C(=O)CCc3nc(Cl)n[nH]3)CC2=O)cc1 | -0.903
59 | CC[C@@]1(O)CCN(c2ncc(Cl)cc2C(F)(F)F)C[C@H]1O | 11.6
60 | O=C(N1CCOCC1)N1CCC(Nc2ccncn2)CC1 | -57
61 | Cc1cc(C)n(CC(C)Nc2ncnc3c2CCNC3)n1 (configuration not stated) | 3.37
62 | c1cncc(NCCNC2CCSC2)c1 (configuration not stated) | -3.22
63 | CN(C)C(=O)CCC1CCCN(Cc2ccc(-c3cccnc3)cc2)C1 (configuration not stated) | 4.96
64 | COc1c(F)cc(F)cc1-c1nc2c([nH]1)CCNC2 | 3.94
65 | CCc1nccn1CCC(=O)N1CCCC1c1ccc(F)cc1 (configuration not stated) | 1.58
66 | COc1cccc(-c2cc(NCCO)nc3[nH]ccc23)n1 | 4.46
67 | CC(=O)NC(C(=O)N1CCn2cncc2C1)C(C)C (configuration not stated) | -14.7
68 | Cc1ccc(NC(=O)[C@@H]2C[C@H](C(=O)O)CN(Cc3sccc3C)C2)cn1 | 11
69 | Cc1ncsc1C(=O)N1CCCC(CO)(CC2CC2)C1 (configuration not stated) | -1.5

Row | Compound | cytotoxicity at 10 µM [%]
70 | Cc1nc[nH]c1-c1nccn1CCCN(C)C | 5.05
71 | Cc1nc2c(N3CCC(O)(Cn4ccnc4)CC3)ncnc2o1 | 6.35
72 | O=C1CCC(C(=O)N(Cc2ccsc2)CC2CCCO2)=NN1 (configuration not stated) | -7.97
73 | CC(C)=CCC1(CO)CCCN(Cc2cnc(N3CCOCC3)nc2)C1 (configuration not stated) | -2.6
74 | CCN1CCCC(c2c(-c3ccccc3)ncn2Cc2csc(N)n2)C1 (configuration not stated) | -0.386
75 | O=C(c1ncc(F)cc1F)N1CCC(c2ncc[nH]2)CC1 | -3.73
76 | O=C(Cc1n[nH]c(-c2cncc(Br)c2)n1)NCc1ccncc1 | -6.3
77 | O=C(C1CCC1)N1CC[C@]2(O)CCN(Cc3ncccn3)C[C@@H]2C1 | 3.97
78 | O=C(CN1CCNCC1)N1CC[C@@H](c2ccc3ccccc3c2)[C@H](O)C1 | -8.9
79 | CCN(CCn1cccn1)Cc1nc(-c2ccccc2F)oc1C | 1.04
80 | Cc1noc(C)c1C(=O)NCCSCc1cccs1 | -4.89
81 | CCOc1ncccc1CNC(=O)c1c(C)oc(C)c1C | -3.75
82 | COc1ccc(C(=O)Nc2cnn(CCN3CCOCC3)c2)c(O)c1 | -3.92
83 | Cc1nc(C)n(CC2CCCN2Cc2nc(-c3ccco3)no2)n1 (configuration not stated) | -4.39
84 | CNS(=O)(=O)Cc1cccc(CNC(=O)Nc2cn[nH]c2)c1 | -11.2
85 | Cc1cnn(CC2CCCN2C(=O)CN(C)C2CC2)c1 (configuration not stated) | 3.63
86 | CNC(=O)c1ccc(S(=O)(=O)NCc2cccnc2N(C)C)cc1 | 1.59
87 | Cc1cc(C)n(C2CCCN(C(=O)Cc3ccc(C#N)cc3)C2)n1 (configuration not stated) | -1.31
88 | COc1ccc(CC(=O)N2CCCC(n3nc(C)cc3C)C2)cc1F (configuration not stated) | -1.76
89 | O=C(c1cc(Cl)c2c(c1)OCO2)N1CCCC(n2cncn2)C1 (configuration not stated) | -8.75
90 | CCN(Cc1nc2c(cnn2C)c(=O)[nH]1)c1ccc(F)cc1 | -1.67
91 | COc1ccc(COCC(O)CNC(=O)c2ccncc2)cc1 (configuration not stated) | -5.31
92 | Cc1ccc(C)c(C(=O)N2CCN(C(=O)Cc3ccccn3)CC2)c1 | -15.1

Row | Compound | cytotoxicity at 10 µM [%]
93 | Cc1cc(C)c(CNC(=O)NCC(c2ccccc2)N(C)C)c(=O)[nH]1 (configuration not stated) | -3.19
94 | CN(C)S(=O)(=O)c1ccc(CN2CCCC2c2ccc[nH]2)o1 (configuration not stated) | -4.03
95 | Cc1nn(CC(C)C)c(N(C)C)c1CNCc1cccc2c1OCO2 | -10.2
96 | Cc1ccc(CNC(=O)N2CCN(Cc3ccsc3)CC2)n1C | 9.58
97 | CN1CCC(C(=O)NCc2nncn2-c2ccccc2)CC1=O (configuration not stated) | -4.32
98 | CC1CN(C(=O)CN(Cc2ccco2)C2CC2)CCO1 (configuration not stated) | 3.97
99 | CCc1nc(CN2CCCC(NCc3cc(C)no3)C2)no1 (configuration not stated) | 1.59
100 | COCC1CC2(CCN(c3cccc(C)n3)CC2)CN1C(C)C (configuration not stated) | -109
101 | CN1C(=O)CC(c2ccncc2)C12CCN(c1ncccn1)CC2 (configuration not stated) | -108
102 | O=C(C1CCCO1)N1CCCC2(CCN(c3cccnc3)CC2)C1 (configuration not stated) | 2.68
103 | COCCN1CCOCC2(CCN(c3cnccn3)CC2)C1 | -87.4
104 | CCCN1CCC(c2nc3ccc(C)cn3n2)CC1 | -118
105 | CN(C)CCN1C(=O)CCC12CCN(Cc1cccs1)CC2 | 3.88
106 | O=C(NC1CC(F)(F)C1)[C@]12COC[C@H]1CN(Cc1cccnc1)C2 | -109
107 | c1cnc(N2CCC3(CN(CC4CCOC4)C3)C2)nc1 (configuration not stated) | -5.77
108 | Cn1cc(-c2ncc3c(c2C(=O)O)CCN(Cc2ccccn2)C3)cn1 | -107
109 | O=C(NCc1ccccn1)[C@@H]1COC[C@H]2CN(C3CCOCC3)C[C@H]21 | 2.52
110 | COc1ncccc1CN1C[C@H]2C[C@@H](C(=O)NCC3CC3)N(C)[C@H]2C1 | -2.54
111 | CN1CCN(Cc2cccnc2)C(=O)C12CCN(CC1CCOC1)CC2 (configuration not stated) | -106
112 | CC(C)=CCN1C[C@@H]2CC[C@H]1CN(CCC(=O)NCc1ccco1)C2 | -3.08
